Experimental data as given in article PMC6429430 (ACS Chemical Neuroscience, 2018).
Where two headings read alike, the source gives them in different places.

How the values were obtained:
[1] = Reported 2 week toxicity of CI-994 in dogs; type: in vivo, dog
[2] = rats, 1.5, 5, 15 mg/kg daily orally, 2 weeks; cited from earlier work
[3] = biological target: T1, HDAC11 (Homo sapiens, UniProt Q96DB2); assay: Recombinant HDAC isoform biochemical assay
T1 sequence (Q96DB2 1-347): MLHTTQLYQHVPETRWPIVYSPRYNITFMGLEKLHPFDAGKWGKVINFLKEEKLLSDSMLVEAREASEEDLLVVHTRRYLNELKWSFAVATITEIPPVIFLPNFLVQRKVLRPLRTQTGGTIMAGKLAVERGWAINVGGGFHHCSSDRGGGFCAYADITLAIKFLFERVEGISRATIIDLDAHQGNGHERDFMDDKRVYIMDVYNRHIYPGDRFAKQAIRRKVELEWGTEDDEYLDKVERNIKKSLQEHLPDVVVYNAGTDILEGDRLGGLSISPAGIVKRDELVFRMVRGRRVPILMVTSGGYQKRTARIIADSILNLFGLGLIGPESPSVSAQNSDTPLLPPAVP

[4] = system: dendritic spines in CA1 region of the dorsal hippocampus; assay: Hippocampal dendritic spine density analysis; type: in vivo, mouse; conditions: WT mice
[5] = system: human myeloid progenitors; assay: Colony forming cell; type: cell-based; conditions: human bone marrow cells, 14 days in culture
Procedure, shortened: (§1)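 Normal human bone marrow light-density cells, thawed rapidly and washed in IMDM + 10% FBS, were plated at 2.0 × 10^4 cells per culture. Medium was semisolid methylcellulose with rhIL-3 10 ng/mL, rhGM-CSF 10 ng/mL, rhSCF 50 ng/mL and Epo 3 U/mL. Compound was added at final 10, 2 and 0.4 μM, with 0.1% DMSO solvent control and 5-FU (1.0, 0.1, 0.01 μg/mL) as positive control. After 14 days, erythroid (CFU-E, BFU-E) and myeloid (CFU-GM) colonies were scored microscopically. Three replicate cultures were compared with solvent control by two-tailed t test.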

[6] = system: hippocampal LTP (Schaffer collateral-CA1); assay: LTP in 5xFAD mice; type: in vivo, mouse; conditions: aged 5xFAD mice, 1 mg/kg po for 14 days
Procedure, shortened: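 Aged 5xFAD mice on a C57BL/6J background (9–12 months) and age-matched WT mice were dosed by oral gavage once daily for 14 days (n = 8 per group). Hippocampal slices (350 μm) were held at room temperature for at least 1 h in oxygenated aCSF (pH 7.4), then perfused at 30 °C for 0.5 h in a multielectrode chamber. Schaffer collateral–CA1 LTP was recorded as normalised fEPSP slope over the last 10 min.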

[7] = cited from earlier work
[8] = system: human erythroid progenitors; assay: Colony forming cell; type: cell-based; conditions: human bone marrow cells, 14 days in culture
Procedure, shortened: as §1

CC(=O)Nc1ccc(C(=O)Nc2ccccc2N)cc1 [CI-994]
safety margin ([1]; HED at reported dog NOAEL vs efficacious HED): 3.4 fold | NOAEL at 2 weeks ([1]; dog, in vivo, 0.5 mg/kg): 16.2 mg/kg | dose-limiting toxicity [2]: primarily bone marrow suppression | IC50 [3]: > 30 µM | increase in total spine density ([4]; 1 mg/kg daily oral for 14 days, vs vehicle): 29% | dendritic spine density compared to vehicle-treated controls ([4]; oral daily 14 days, Rodin-A 1, 3, 6 mg/kg, CI-994 1 and 3 mg/kg): significant increases in spine density | myeloid progenitors: % control at 10 μM [5]: 0 % control | effect on impaired LTP [6]: improves impaired LTP | reported NOAEL in dogs ([7]; 2 weeks of daily dosing): 0.5 mg/kg | dose-limiting toxicity ([7]; dogs, 0.5, 2, 5 mg/kg daily, 2 weeks): primarily bone marrow suppression | day 12 AUC ([7]; male dogs, 2 mg/kg daily): 9.91 ng·h/mL | erythroid progenitors: % control at 10 μM [8]: 0 % control
